For assay [1], the target named is T1, Protein kinase C beta type (Homo sapiens, UniProt P05771). The assay can be described thus: Evaluated against recombinant human Protein kinase C beta 1. In a few lines: (§1)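 Recombinant human PKC isozymes expressed in SF9 cells via baculovirus, partly purified (50–90%). 32P transfer from 30 μM [32P]ATP to 200 μg/mL histone IIIS in 20 mM Hepes pH 7.5, 10 mM MgCl2, EGTA, CaCl2, phosphatidylserine, and diacylglycerol at the isozyme-dependent level giving half-maximal activation. 10 min at 30 °C, TCA stop, filter counting. No-lipid background subtracted.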

For assay [2], the target named is T1, Protein kinase C beta type. The assay can be described thus: Evaluated against recombinant human Protein kinase C beta 2. Put shortly:
as §1

Assay [3] deals with Protein kinase C gamma type (Homo sapiens, UniProt P05129). The assay can be described thus: Evaluated against recombinant human Protein kinase C gamma. In a few lines: as §1
The target of assay [4] is Protein kinase C delta type (Homo sapiens, UniProt Q05655). The experiment in a line: Evaluated against recombinant human Protein kinase C delta. In a few lines:
as §1

Assay [5] has as its target Protein kinase C alpha type (Homo sapiens, UniProt P17252). The assay can be described thus: Evaluated against recombinant human Protein kinase C alpha. In a few lines: as §1
The target in assay [6] is T2, Protein kinase C epsilon type (Homo sapiens, UniProt Q02156).
T2 sequence (Q02156 whole entry): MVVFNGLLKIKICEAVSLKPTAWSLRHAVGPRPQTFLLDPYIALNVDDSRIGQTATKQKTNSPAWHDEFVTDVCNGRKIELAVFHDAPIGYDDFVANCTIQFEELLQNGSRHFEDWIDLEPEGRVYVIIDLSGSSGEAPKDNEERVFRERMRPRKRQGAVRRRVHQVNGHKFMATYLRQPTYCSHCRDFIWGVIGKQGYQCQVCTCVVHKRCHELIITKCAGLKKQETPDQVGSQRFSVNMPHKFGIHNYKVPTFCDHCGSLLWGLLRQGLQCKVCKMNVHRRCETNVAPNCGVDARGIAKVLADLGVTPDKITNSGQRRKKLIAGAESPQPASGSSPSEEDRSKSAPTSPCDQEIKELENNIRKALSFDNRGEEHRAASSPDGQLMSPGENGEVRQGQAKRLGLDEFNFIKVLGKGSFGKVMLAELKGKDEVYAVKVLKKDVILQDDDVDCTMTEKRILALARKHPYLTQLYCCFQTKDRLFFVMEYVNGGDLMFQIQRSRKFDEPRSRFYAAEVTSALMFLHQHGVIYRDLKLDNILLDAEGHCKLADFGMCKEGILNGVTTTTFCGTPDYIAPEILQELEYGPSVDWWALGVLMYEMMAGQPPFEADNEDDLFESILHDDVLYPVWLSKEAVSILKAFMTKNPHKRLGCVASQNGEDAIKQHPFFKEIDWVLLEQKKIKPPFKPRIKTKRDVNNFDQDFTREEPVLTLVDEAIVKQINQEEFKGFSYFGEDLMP
The assay can be described thus: Evaluated against recombinant human Protein kinase C epsilon. In a few lines: as §1

Assay [7] addresses Protein kinase C eta type (Homo sapiens, UniProt P24723). The assay can be described thus: Evaluated against recombinant human Protein kinase C eta. In a few lines:
as §1

Assay [8] can be described thus: Evaluated against bovine heart Protein Kinase A (PKA).

This is an account of results in ChEMBL document CHEMBL1129461 (J Med Chem, 1996).

By IC50 is commonly meant the midpoint of a concentration-inhibition curve.

Chain of Protein kinase C eta type (P24723 whole entry): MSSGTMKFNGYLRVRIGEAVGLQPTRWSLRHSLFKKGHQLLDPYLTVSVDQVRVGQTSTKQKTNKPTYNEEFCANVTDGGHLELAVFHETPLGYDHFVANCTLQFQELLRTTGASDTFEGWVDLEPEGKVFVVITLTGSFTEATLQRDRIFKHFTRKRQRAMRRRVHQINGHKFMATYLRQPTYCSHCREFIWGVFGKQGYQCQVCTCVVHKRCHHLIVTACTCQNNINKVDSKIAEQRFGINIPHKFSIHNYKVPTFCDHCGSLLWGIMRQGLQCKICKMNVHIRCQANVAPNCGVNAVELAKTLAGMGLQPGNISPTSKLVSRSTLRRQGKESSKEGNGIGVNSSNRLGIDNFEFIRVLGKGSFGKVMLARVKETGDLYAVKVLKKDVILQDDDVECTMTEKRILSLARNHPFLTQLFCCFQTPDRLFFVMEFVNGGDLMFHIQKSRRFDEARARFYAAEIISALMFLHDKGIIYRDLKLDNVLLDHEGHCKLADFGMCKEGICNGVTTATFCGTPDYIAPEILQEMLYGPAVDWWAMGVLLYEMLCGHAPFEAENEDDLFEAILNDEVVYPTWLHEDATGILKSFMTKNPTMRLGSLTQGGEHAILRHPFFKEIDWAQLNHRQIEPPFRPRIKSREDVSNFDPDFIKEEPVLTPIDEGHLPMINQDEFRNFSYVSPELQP
Chain of Protein kinase C delta type (Q05655 whole entry): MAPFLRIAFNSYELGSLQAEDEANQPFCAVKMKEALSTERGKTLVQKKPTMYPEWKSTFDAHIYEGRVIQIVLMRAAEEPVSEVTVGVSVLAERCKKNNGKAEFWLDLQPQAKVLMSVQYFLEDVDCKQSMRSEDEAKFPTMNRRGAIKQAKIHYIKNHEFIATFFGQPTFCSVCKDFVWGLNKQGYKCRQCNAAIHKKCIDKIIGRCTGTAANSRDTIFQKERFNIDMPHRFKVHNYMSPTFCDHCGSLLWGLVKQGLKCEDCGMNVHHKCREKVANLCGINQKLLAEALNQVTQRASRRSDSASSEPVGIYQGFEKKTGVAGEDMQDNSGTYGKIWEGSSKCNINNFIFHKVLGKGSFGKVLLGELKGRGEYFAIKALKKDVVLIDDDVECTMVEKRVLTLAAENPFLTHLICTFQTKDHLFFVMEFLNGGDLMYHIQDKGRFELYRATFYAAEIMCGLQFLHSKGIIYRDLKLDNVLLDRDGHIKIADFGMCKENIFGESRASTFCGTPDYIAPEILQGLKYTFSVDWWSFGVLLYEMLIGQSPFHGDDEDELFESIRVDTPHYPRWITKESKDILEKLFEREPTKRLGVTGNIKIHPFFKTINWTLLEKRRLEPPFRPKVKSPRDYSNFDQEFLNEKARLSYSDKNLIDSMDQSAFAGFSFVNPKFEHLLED
T1 sequence (P05771 whole entry): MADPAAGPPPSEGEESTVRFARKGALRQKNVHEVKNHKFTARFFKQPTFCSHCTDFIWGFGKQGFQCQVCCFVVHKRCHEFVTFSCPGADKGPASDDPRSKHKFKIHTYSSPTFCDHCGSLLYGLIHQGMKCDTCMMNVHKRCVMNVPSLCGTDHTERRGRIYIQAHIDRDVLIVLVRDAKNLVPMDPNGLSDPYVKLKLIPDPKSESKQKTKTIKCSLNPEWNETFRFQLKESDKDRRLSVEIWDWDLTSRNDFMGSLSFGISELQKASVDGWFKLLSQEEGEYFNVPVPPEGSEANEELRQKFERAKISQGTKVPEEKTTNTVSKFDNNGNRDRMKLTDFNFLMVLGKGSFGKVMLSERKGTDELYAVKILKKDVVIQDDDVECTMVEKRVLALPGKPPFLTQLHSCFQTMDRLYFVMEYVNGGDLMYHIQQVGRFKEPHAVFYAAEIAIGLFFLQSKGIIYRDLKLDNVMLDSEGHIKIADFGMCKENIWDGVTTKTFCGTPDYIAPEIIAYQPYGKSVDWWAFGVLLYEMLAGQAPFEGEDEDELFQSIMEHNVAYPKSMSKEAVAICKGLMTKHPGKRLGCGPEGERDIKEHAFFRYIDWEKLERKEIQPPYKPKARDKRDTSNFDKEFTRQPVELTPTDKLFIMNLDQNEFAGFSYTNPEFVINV

With `O=C(OCCCc1ccc(O)cc1)c1cc(O)c(C(=O)c2c(O)cccc2C(=O)O)c(O)c1`, the IC50 in assay [1] was 210 nM; in assay [2], 270 nM; in assay [3], 830 nM; in assay [4] it was 130 nM; in assay [5], 1900 nM; in assay [6] it was 4100 nM. Further, the IC50 in assay [7] was under 50 nM; in assay [8] it was over 50000 nM.
As for `COC(=O)c1cccc(O)c1C(=O)c1c(O)cc(C(=O)OC2CCCC2Cc2ccc(O)cc2)cc1O` (stereo not given), the IC50 in assay [1] is 100 nM; in assay [2], 90 nM; in assay [3], 1700 nM; in assay [4] it was 50 nM; in assay [5], 1400 nM; in assay [6], 4500 nM. The results for the IC50 in assay [7] and in assay [8] were 40 nM and over 50000 nM, respectively.
Regarding `COC(=O)c1cccc(O)c1C(=O)c1c(O)cc(C(=O)OCCCc2ccc(O)cc2)cc1O`, the IC50 was found to be 460 nM in assay [1]; 750 nM in assay [2]; 4100 nM in assay [3]; 300 nM in assay [4]; 7800 nM in assay [5]; 170 nM in assay [7].
In the case of `O=C(OCCCCc1ccc(O)cc1)c1cc(O)c(C(=O)c2c(O)cccc2C(=O)O)c(O)c1`, the half-inhibitory concentration (IC50) in assay [1] was determined as 960 nM; in assay [2] it was 370 nM; in assay [3], 1400 nM; in assay [4], 290 nM; in assay [5], 3300 nM; in assay [6] it was 30000 nM. In addition, the values for the IC50 in assay [7] and in assay [8] were 250 nM and over 50000 nM, respectively.
With `O=C(NCCOC(=O)c1cc(O)c(C(=O)c2c(O)cccc2C(=O)O)c(O)c1)c1ccc(O)cc1`, the IC50 in assay [1] amounted to 4500 nM; in assay [2], 7500 nM; in assay [3], 6600 nM; in assay [4], 410 nM; in assay [5] it was 11000 nM; in assay [6] it was 13000 nM. In addition, the 50% inhibitory concentration (IC50) in assay [7] was determined as 230 nM; in assay [8], 8400 nM.
Turning to `O=C(OC[C@H](Cc1ccc(O)cc1)NS(=O)(=O)c1ccccc1)c1cc(O)c(C(=O)c2c(O)cccc2C(=O)O)c(O)c1`, the IC50 in assay [1] was determined as 230 nM; in assay [2], 20 nM; in assay [3] it was 2600 nM; in assay [4], 30 nM; in assay [5], 1900 nM; in assay [6], 2300 nM. Further, the figures for the IC50 in assay [7] and in assay [8] were 20 nM and over 50000 nM, respectively.
Turning to `O=C(OCC(COc1ccc(O)cc1)NS(=O)(=O)c1ccccc1)c1cc(O)c(C(=O)c2c(O)cccc2C(=O)O)c(O)c1` (stereo not given), the IC50 came to 1600 nM in assay [1]; 830 nM in assay [2]; 1600 nM in assay [3]; 220 nM in assay [4]; 18000 nM in assay [5]; 47000 nM in assay [6]. For the same compound, the IC50 is 500 nM in assay [7] and over 50000 nM in assay [8].
Turning to `CN(C)C(COC(=O)c1cc(O)c(C(=O)c2c(O)cccc2C(=O)O)c(O)c1)Cc1ccc(O)cc1` (stereo not given), the IC50 in assay [1] is 880 nM; in assay [2] it was 500 nM; in assay [3], 4200 nM; in assay [4], 270 nM; in assay [5], 4000 nM; in assay [6] it was 30000 nM. For the same compound, the values for the IC50 in assay [7] and in assay [8] were 1400 nM and over 50000 nM, respectively.
Consider `O=C(OC1CCCC1Oc1ccc(O)cc1)c1cc(O)c(C(=O)c2c(O)cccc2C(=O)O)c(O)c1` (stereo not given), for which the IC50 in assay [1] stood at 20 nM; in assay [2] it was 20 nM; in assay [3] it was 250 nM; in assay [4], 20 nM; in assay [5], 220 nM; in assay [6], 240 nM. Also, the IC50 in assay [7] is 10 nM; in assay [8], over 50000 nM.
On to `O=C(OC1CCCC1Cc1ccc(O)cc1)c1cc(O)c(C(=O)c2c(O)cccc2C(=O)O)c(O)c1` (stereo in doubt; 20b), for which the IC50 in assay [1] is 20 nM; in assay [2], 20 nM; in assay [3] it was 130 nM; in assay [4] it was 30 nM; in assay [5], 160 nM; in assay [6] it was 500 nM. Moreover, the IC50 in assay [7] is 10 nM.
On to `COC(=O)c1cccc(O)c1C(=O)c1c(O)cc(C(=O)OC2CNCC2Cc2ccc(O)cc2)cc1O` (stereo not given), for which the IC50 was 110 nM in assay [1]; 250 nM in assay [2]; 380 nM in assay [3]; 100 nM in assay [4]; 2200 nM in assay [5]; 500 nM in assay [7].
With `O=C(OCC(Cc1ccc(O)cc1)NS(=O)(=O)c1ccc2ccccc2c1)c1cc(O)c(C(=O)c2c(O)cccc2C(=O)O)c(O)c1` (stereo not given), the IC50 in assay [1] was 2800 nM; in assay [2], 1800 nM; in assay [3] it was 2700 nM; in assay [4], 2600 nM; in assay [5], 3200 nM; in assay [6], 39000 nM. The concentration for half-maximal inhibition (IC50) in assay [7] is 35000 nM; in assay [8], over 50000 nM.
As for `O=C(OC1CNCC1Cc1ccc(O)cc1)c1cc(O)c(C(=O)c2c(O)cccc2C(=O)O)c(O)c1` (stereo not given), the IC50 came out at 10 nM in assay [1]; 30 nM in assay [2]; 40 nM in assay [3]; 5 nM in assay [4]; 260 nM in assay [5]; 1800 nM in assay [6]. Besides, in assay [7], the IC50 is 20 nM.
Take `O=C(NC(COC(=O)c1cc(O)c(C(=O)c2c(O)cccc2C(=O)O)c(O)c1)Cc1ccc(O)cc1)c1ccc(O)cc1` (stereo not given): the IC50 in assay [1] is 3600 nM; in assay [2], 3000 nM; in assay [3], 2900 nM; in assay [4] it was 820 nM; in assay [5] it was 18000 nM; in assay [6], over 50000 nM. Further, the IC50 in assay [7] is 2300 nM; in assay [8], over 50000 nM.
As for `O=C(NC(COC(=O)c1cc(O)c(C(=O)c2c(O)cccc2C(=O)O)c(O)c1)Cc1ccc(O)cc1)c1ccccc1` (stereo not given), the IC50 in assay [2] was 2800 nM; in assay [4], 22000 nM; in assay [5] it was 45000 nM; in assay [6], over 50000 nM; in assay [7], 18000 nM; in assay [8] it was over 50000 nM.
As to `O=C(NC1CNCCCC1OC(=O)c1cc(O)c(C(=O)c2c(O)cccc2C(=O)O)c(O)c1)c1ccc(O)cc1` (racemic), the IC50 came to 30 nM in assay [1]; 30 nM in assay [2]; 30 nM in assay [3]; 23 nM in assay [4]; 67 nM in assay [5]; 20 nM in assay [7]. The compound also displayed an IC50 in assay [8] of 60 nM.
With `O=C(NC1CCCC1OC(=O)c1cc(O)c(C(=O)c2c(O)cccc2C(=O)O)c(O)c1)c1ccc(O)cc1` (stereo not given), the IC50 in assay [1] came out at 40 nM; in assay [2] it was 50 nM; in assay [3], 10 nM; in assay [4], 0.9 nM; in assay [5] it was 40 nM; in assay [6], 50 nM. Further, the IC50 in assay [7] was found to be 0.6 nM.
As to `Cc1ccc(S(=O)(=O)N2CCC[C@@H](OC(=O)c3cc(O)c(C(=O)c4c(O)cccc4C(=O)O)c(O)c3)[C@H](NC(=O)c3ccc(O)cc3)C2)cc1`, the IC50 in assay [1] was found to be 70 nM; in assay [2], 20 nM; in assay [3], 3500 nM; in assay [4], 4200 nM; in assay [5] it was 6100 nM; in assay [6] it was 15000 nM. Besides, the IC50 was 100 nM in assay [7] and over 150000 nM in assay [8].
Consider `CS(=O)(=O)NC(COC(=O)c1cc(O)c(C(=O)c2c(O)cccc2C(=O)O)c(O)c1)Cc1ccc(O)cc1` (stereo not given), for which the half-maximal inhibitory concentration (IC50) in assay [1] was 220 nM; in assay [2], 430 nM; in assay [3], 5000 nM; in assay [4] it was 410 nM; in assay [5] it was 23000 nM; in assay [6], over 50000 nM. Also, the IC50 is 390 nM in assay [7] and over 50000 nM in assay [8].
Take `O=C(OC[C@@H](Cc1ccc(O)cc1)NS(=O)(=O)c1ccccc1)c1cc(O)c(C(=O)c2c(O)cccc2C(=O)O)c(O)c1`: the 50% inhibitory concentration (IC50) in assay [1] worked out at 30 nM; in assay [2], 7 nM; in assay [3], 470 nM; in assay [4], 3 nM; in assay [5], 210 nM; in assay [6] it was 460 nM. The IC50 is 3 nM in assay [7] and over 50000 nM in assay [8].
